Target: T1, YfcG (Escherichia coli, UniProt P77526)
T1 sequence (P77526 1-215): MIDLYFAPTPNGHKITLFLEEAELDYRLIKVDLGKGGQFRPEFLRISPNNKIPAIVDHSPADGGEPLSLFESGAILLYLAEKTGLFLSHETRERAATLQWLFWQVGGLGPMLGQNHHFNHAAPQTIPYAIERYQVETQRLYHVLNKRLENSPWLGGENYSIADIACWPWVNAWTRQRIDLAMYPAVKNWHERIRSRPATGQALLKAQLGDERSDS
Assay: intrinsic fluorescence titration
Type: binding
Procedure, shortened: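 Purified enzyme titrated with thiol and disulfide ligands at 25 °C, monitoring the protein's intrinsic fluorescence; dissociation constants derived from the titration.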

## N[C@@H](CCC(=O)N[C@@H](CS(=O)(=O)O)C(=O)NCC(=O)O)C(=O)O [GSO3^−]
  Kd: 23 ± 5 µM
